Results published in ChEMBL document CHEMBL4020840, “Synthesis and Biological Evaluation of Selenium-Containing 4-Anilinoquinazoline Derivatives as Novel Antimitotic Agents” (J Med Chem, 2018).
Where a name gives a salt, the structure may show the parent alone. Active and inactive are the calls of the source. The rule behind the calls is not given here.

Tests used:
[1] = system: LoVo; test: Growth inhibition of human LoVo cells after 48 hrs by MTT assay; format: functional, cell-based
Method in brief: (§1)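 MTT assay: log-phase cells plated at 5 × 10³/well for 24 h, then exposed to a range of test concentrations for 48 h. MTT (5 mg/mL) added for 4 h, formazan dissolved in DMSO, absorbance read at 570 nm. IC50 is the concentration giving 50% growth inhibition, from dose-response curves; at least three independent experiments, mean ± SE.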

[2] = system: A549; test: Growth inhibition of human A549 cells after 48 hrs by MTT assay; format: functional, cell-based; conditions: A549, 48 h
[3] = system: MDA-MB-231; test: Growth inhibition of human MDA-MB-231 cells after 48 hrs by MTT assay; format: functional, cell-based; conditions: MDA-MB-231, 48 h; method in brief: as §1
[4] = system: HCT-116; test: Growth inhibition of human HCT116 cells after 48 hrs by MTT assay; format: functional, cell-based; conditions: HCT-116, 48 h; method in brief: as §1
[5] = system: RKO; test: Growth inhibition of human RKO cells after 48 hrs by MTT assay; format: functional, cell-based; method in brief: as §1
[6] = system: HepG2; test: Growth inhibition of human HepG2 cells after 48 hrs by MTT assay; format: functional, cell-based; conditions: HepG2, 48 h; method in brief: as §1
[7] = system: A549; test: Antitumor activity against human A549 cells xenografted in Balb/c mouse assessed as tumor growth inhibition at 2.5 mg/kg, ip treated once in 2 days for 10 days relative to control; format: functional; conditions: read-out: TGI
Method in brief: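 Male BALB/c nude mice, 5 weeks old, 18−20 g. Right flank injected sc with 0.1 mL of 1 × 10⁷ cells/mL log-phase A549 in FBS-free DMEM. At ~100 mm³, randomised into groups of 5 and dosed ip every 2 days; vehicle controls got equal volume. Tumour volume (0.5 × length × width²) and body weight recorded every 2 days.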

[8] = organism: Sus scrofa; test: Inhibition of porcine brain tubulin polymerization measured every 60 secs for 90 mins by DAPI staining based fluorescence assay
Method in brief: (§2)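 Purified tubulin was tested in a kit assay. Final buffer: 80 mM PIPES sesquisodium (pH 6.9), 2.0 mM MgCl₂, 0.5 mM EGTA, 1 mM GTP, 10.2% glycerol. Compound (0.1–10 μM) was prewarmed at 37 °C for 1 min before tubulin was added. DAPI reporter fluorescence (ex 340 / em 410 nm) was read every 60 s for 90 min. Area under the curve gave percent inhibition versus control and the IC50.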

[9] = system: A549; test: Cell cycle arrest in human A549 cells assessed as accumulation at G2/M phase up to 24 hrs by propidium iodide staining based flow cytometry; format: functional
Method in brief: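 A549 seeded in six-well plates at 3 × 10⁵ cells/well and treated for 12 or 24 h; vehicle 0.01% DMSO. Cells fixed overnight in ice-cold 70% ethanol, treated with RNase A at 37 °C for 30 min, then stained with PI at 4 °C for 30 min. About 10 000 events acquired by flow cytometry at 488 nm; three experiments.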

[10] = organism: Sus scrofa; test: Inhibition of porcine brain tubulin polymerization at 7.5 uM measured every 60 secs for 90 mins by DAPI staining based fluorescence assay relative to control; method in brief: as §2
[11] = system: A549; test: Antimigratory activity against human A549 cells assessed as suppression of wound healing at 4 nM after 24 hrs by phase contrast microscopic method; format: functional, cell-based
Method in brief: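 Scratch wound assay: A549 plated at 5 × 10⁴ cells/dish and grown 24 h before scraping with a 10 μL tip. Medium then swapped to serum-free DMEM containing compound (4 nM) for 24 h. After a PBS wash, wound images taken at 0 and 24 h; at least three independent experiments.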

COc1ccc(N(C)c2nc(C)nc3ccccc23)cc1C(=O)OCCCCCC[Se]C#N
IC50 [1]: 1050 nM
IC50 [2]: 488 nM
IC50 [3]: 2210 nM
IC50 [4]: 1990 nM
IC50 [5]: 1990 nM
IC50 [6]: 2650 nM

COc1ccc(N(C)c2nc(C)nc3ccccc23)cc1OCCN
IC50 [1]: 421 nM
IC50 [2]: 122 nM
IC50 [3]: 682 nM
IC50 [4]: 198 nM
IC50 [5]: 343 nM
IC50 [6]: 343 nM

C[Se]c1ccc(N(C)c2nc(C)nc3ccccc23)cc1
inhibition in vivo at 2.5 mg/kg [7]: 75.7%

COc1ccc(N(C)c2nc(C)nc3ccccc23)cc1C(=O)OCCC[Se]C#N
IC50 [1]: 854 nM
IC50 [2]: 250 nM
IC50 [3]: 1180 nM
IC50 [4]: 720 nM
IC50 [5]: 1140 nM
IC50 [6]: 340 nM

Cc1nc(N(C)c2ccc([Se]C#N)c(C)c2)c2ccccc2n1
IC50 [1]: 19 nM
IC50 [2]: 8 nM
IC50 [3]: 16 nM
IC50 [4]: 13 nM
IC50 [5]: 17 nM
IC50 [6]: 9 nM

COc1ccc(N(C)c2nc(C)nc3ccccc23)cc1C(=O)NCC[Se]C#N
IC50 [1]: 561 nM
IC50 [2]: 187 nM
IC50 [3]: 1250 nM
IC50 [4]: 313 nM
IC50 [5]: 1170 nM
IC50 [6]: 179 nM

COc1ccc(N(C)c2nc(C)nc3ccccc23)cc1[Se]C#N
IC50 [1]: 73 nM
IC50 [2]: 49 nM
IC50 [3]: 52 nM
IC50 [4]: 34 nM
IC50 [5]: 47 nM
IC50 [6]: 59 nM

COc1ccc(N(C)c2nc(C)nc3ccccc23)cc1C(=O)OCC[Se]C#N
IC50 [1]: 2960 nM
IC50 [2]: 353 nM
IC50 [3]: 1480 nM
IC50 [4]: 951 nM
IC50 [5]: 2390 nM
IC50 [6]: 890 nM

COc1ccc(N(C)c2nc(C)nc3ccccc23)cc1OCCCC[Se]C#N
IC50 [1]: 882 nM
IC50 [2]: 1200 nM
IC50 [3]: 1350 nM
IC50 [4]: 512 nM
IC50 [5]: 1360 nM
IC50 [6]: 6460 nM

C[Se]c1ccc(N(C)c2nc(C)nc3ccccc23)cc1F [listing 1 of 2 here]
inhibition [8]: Dose-dependent effect
Activity [9]: Dose-dependent effect
inhibition [10]: 90.5%
Activity [11]: Active

[2H]C([2H])([2H])c1nc(N(C)c2ccc([Se]C#N)cc2)c2ccccc2n1
IC50 [1]: 14 nM
IC50 [2]: 7 nM
IC50 [3]: 11 nM
IC50 [4]: 10 nM
IC50 [5]: 11 nM
IC50 [6]: 21 nM

C[Se]c1ccc(N(C)c2nc(C)nc3ccccc23)cc1F [listing 2 of 2 here]
inhibition in vivo at 2.5 mg/kg [7]: 77.2%

COc1ccc(N(C)c2nc(C)nc3ccccc23)cc1OCC[Se]C#N
IC50 [1]: 19 nM
IC50 [2]: 13 nM
IC50 [3]: 13 nM
IC50 [4]: 18 nM
IC50 [5]: 27 nM
IC50 [6]: 14 nM

Cc1nc(N(C)c2ccc(OCC[Se]C#N)cc2)c2ccccc2n1
IC50 [1]: 547 nM
IC50 [2]: 893 nM
IC50 [3]: 317 nM
IC50 [4]: 2290 nM
IC50 [5]: 652 nM
IC50 [6]: 1680 nM

C[Se]c1ccc(N(C)c2nc(C)nc3ccccc23)cc1C
IC50 [1]: 9 nM
IC50 [2]: 2 nM
IC50 [3]: 7 nM
IC50 [4]: 3 nM
IC50 [5]: 8 nM
IC50 [6]: 6 nM

Cc1nc(N(C)c2ccc([Se]C#N)cc2)c2ccccc2n1
inhibition in vivo at 2.5 mg/kg [7]: 69.8%

COc1ccc(N(C)c2nc(C)nc3ccccc23)cc1 [VERUBULIN HYDROCHLORIDE]
inhibition in vivo at 2.5 mg/kg [7]: 68.6%
